GRIN3A LBD mod – modulators (binders) of human NR3A ligand-binding domain; NR3A LBD differential scanning fluorimetry, Tm shift; 0% = protein alone, 100% = glycine-bound protein; Tm shift relative to glycine control, % at 25 µM; 340,000 compounds, 2.5% hits; AID 1259313;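 active = melting temperature shift of at least 10% of the positive control shift, at one fixed dose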
FGF22 binding – FGF22 (human) thermal shift binding. recombinant FGF22 thermal shift, SYPRO orange fluorescence; percent of sucrose octasulfate shift, DMSO zero. activity (Tm shift, normalised), % at 9.99 µM. Q9HCT0. 340,000 compounds, 1.5% hits;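 active = mean Tm shift, scaled 0 neutral to 100 positive control, at about 1.3% or above, every replicate too, limit read from the data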
Target sequence (Q9HCT0 whole entry, looked up): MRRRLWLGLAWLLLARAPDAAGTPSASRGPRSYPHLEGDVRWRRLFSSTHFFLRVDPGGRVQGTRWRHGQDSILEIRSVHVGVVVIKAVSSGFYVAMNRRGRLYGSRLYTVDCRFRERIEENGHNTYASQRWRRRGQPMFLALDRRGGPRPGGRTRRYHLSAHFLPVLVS
DNA FID counter – fluorescent intercalator displacement, NS3 helicase counter-screen; inhibition, % at 7.9 µM; DNA fluorescent intercalator displacement, fluorescence; 290,000 compounds, 0.17% hits; in the data active = inhibition above about 37%;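 note: 0% = vehicle and 100% = reference compound; higher means more ethidium bromide displaced from hairpin DNA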
ZTA counter – ZTA (EBV) inhibition in EBNA-1 counter-screen; ZTA-DNA binding, fluorescence polarization; inhibition, % at 11 µM; 320,000 compounds, 0.15% hits; in the data active = inhibition above about 33%
Target sequence (P03206 whole entry, looked up): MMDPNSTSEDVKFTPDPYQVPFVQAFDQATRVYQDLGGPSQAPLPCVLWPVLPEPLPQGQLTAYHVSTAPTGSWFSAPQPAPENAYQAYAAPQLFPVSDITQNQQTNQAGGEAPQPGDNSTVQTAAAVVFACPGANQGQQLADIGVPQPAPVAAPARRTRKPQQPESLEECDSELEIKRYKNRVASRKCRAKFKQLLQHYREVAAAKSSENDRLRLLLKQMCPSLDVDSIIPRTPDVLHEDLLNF
HCV NS3 hel inh – inhibitors of Hepatitis C virus NS3 helicase; NS3 helicase DNA unwinding, Cy5 molecular beacon fluorescence; inhibition, % at 10.9 µM; 290,000 compounds, 0.56% hits; AID 1800;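 active = inhibition above the mean of all tested compounds plus 3 SD, set per campaign, cut at about 35% in these data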;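 note: 0% = DMSO wells and 100% = thioflavine S control wells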
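assay system = NS3 helicase fragment of HCV | buffer or medium = MOPS pH 6.5, MgCl2, DTT, Tween20, BSA | timing = 60 min unwinding reaction at 25 °C after ATP addition | signal = Cy5 beacon fluorescence read at start and 1 h | read-out basis = % inhibition of unwinding | control set = low DMSO, high thioflavine S at 110 µM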
EBNA-1 inh – blocks EBNA-1 binding to DNA; EBNA-1 DNA binding, fluorescence polarization; 300,000 compounds, 0.34% hits; inhibition, % at 14.8 µM; AID 1950; in the data active = inhibition above about 28%
EBNA-1 confirm – EBNA-1 (EBV) inhibition, confirmation | 830 compounds, 35% hits | inhibition, % at 14.8 µM | AID 2292 | shares compounds with EBNA-1 inh | Recombinant EBNA-1 DBD, Cy5-DNA fluorescence polarization;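 active = mean inhibition across replicates above a set limit taken from the earlier primary screen, cut at about 28% in these data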;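 note: plate controls were EBNA-1 protein with DMSO for no effect and wells lacking EBNA-1 for full effect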
ZTA DNA inh trip – ZTA (EBV) inhibition, triplicate counter-screen; shares compounds with EBNA-1 inh; Zta-ZRE DNA binding, Cy5 fluorescence polarization; inhibition, % at 11.1 µM; 830 tested, under 10 active; AID 2328;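 active = mean inhibition over triplicates above a set limit taken from the primary EBNA-1 screen, cut at about 37% in these data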;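 note: purified full length Zta protein with Cy5 labeled ZRE DNA probe; 0% = Zta with DMSO and 100% = wells lacking Zta protein; inhibitors lower polarization by freeing the labeled DNA probe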
* = called active by the depositor; / = not tested or not shown. Shown are actives, neighbours in structure and some others; about 3.6% of the full set was active somewhere.

SMILES	GRIN3A LBD mod	FGF22 binding	DNA FID counter	ZTA counter	HCV NS3 hel inh	EBNA-1 inh	EBNA-1 confirm	ZTA DNA inh trip
O=S(=O)(c1ccc(Cl)cc1)n1ccc2cccnc21	0.2	/	-5.9	-21.9	-3.8	-5.2	/	/
CC(C)NC(=O)N1[C@@H]2CN(C(=O)C3CCC3)c3ccccc3[C@@H]2[C@@H]1CO	/	0.2	/	/	/	/	/	/
O=S1(=O)N=C(N(CCO)/N=C/c2ccc(Br)cc2)c2ccccc21	-2.5	-0.3	-23.3	-6.6	-6.3	31.6*	22.0	9.5
CCn1c(CSc2nnc3ccccn23)nc2cc(C(=O)O)ccc21	-2.4	/	-5.3	30.0	-4.7	44.8*	44.4*	82.4*
C1CCCN(c2nc3nonc3nc2N2CCCCCC2)CC1	2.1	0.3	-7.3	14.4	-4.4	10.3	/	/
C/C=C/c1ccc2c(c1)O[C@@H](CN(C)C(=O)Nc1cc(F)ccc1F)[C@H](C)CN([C@H](C)CO)S2(=O)=O	/	-0.4	/	/	/	/	/	/
Cc1ccc(CNS(=O)(=O)c2ccc([N+](=O)[O-])cc2)cc1	0.6	-0.2	1.4	-11.0	3.6	-2.0	/	/
O=C(Cn1c(O)c(/C=C2\C=Nc3ccc(Br)cc32)sc1=O)N1CCCC1	-7.8	/	6.1	-4.9	-0.2	29.1*	10.1	-0.9
COc1cccc(-c2cc(=O)c3cc(NC(=O)c4ccc(N(C)C)cc4)ccc3[nH]2)c1	0.0	/	-17.2	-0.5	9.1	41.8*	15.9	-2.2
COc1cccc(C#Cc2cnc3c(c2)C(=O)N([C@@H](C)CO)C[C@H](C)[C@@H](CN(C)C(=O)C2CC2)O3)c1	/	-0.1	/	/	/	/	/	/
COC(=O)NC(NC(=S)Nc1cccc(C)c1)C(Cl)(Cl)Cl (stereo not given)	-16.4	0.3	-1.2	-3.0	8.2	0.8	/	/
O=S(=O)(Nc1ccc(Nc2ccccc2)cc1)c1ccc(F)cc1	-2.3	-0.6	/	-5.9	/	-7.5	/	/
Cn1c(C(=O)N2CCN(c3nc4ccccc4s3)CC2)cc2sccc21	8.0	/	-6.3	6.6	-2.2	50.9*	30.8*	2.5
O=C(CCn1cnc2ccccc2c1=O)Nc1nc(-c2ccc(Br)cc2)cs1	1.8	0.5	-2.9	16.0	-3.7	32.3*	44.4*	25.6
COc1ccc(S(=O)(=O)N[C@@H]2CC[C@H](CC(=O)NCCc3ccccc3)O[C@H]2CO)cc1	/	0.1	/	/	/	/	/	/
COc1cc(C(=O)Nc2cccc(-c3nc4cc(C)ccc4o3)c2C)cc(OC)c1OC	0.6	/	-8.2	6.7	-0.8	37.3*	24.6	4.8
O=C(Cn1nnc(-c2ccccc2NC(=O)c2cccs2)n1)Nc1ccccc1	22.3*	/	-1.3	3.5	-0.3	27.6*	47.3*	2.4
O=c1[nH]cc(S(=O)(=O)N2CCN(c3cccc(C(F)(F)F)c3)CC2)c(=O)[nH]1	/	-0.3	/	-6.9	/	30.8*	-5.0	3.8
COc1cc2c(cc1NC(=O)c1cccc([N+](=O)[O-])c1)oc1ccccc12	2.6	/	2.6	-8.1	-4.0	-12.9	/	/
Cc1ccccc1NC(=O)Cn1nc(C(=O)O)c2ccccc2c1=O	2.8	-0.4	-17.6	0.6	0.1	-2.3	/	/
Cc1ccc(C(=O)NC(=S)Nc2ccc3[nH]c(=O)[nH]c3c2)cc1	0.3	0.1	-6.4	32.6	1.0	43.5*	33.9*	12.2
CC(=O)Nc1nnc(SCC(=O)c2ccc3c(c2)Cc2ccccc2-3)s1	14.9*	/	-0.8	8.5	4.8	40.1*	43.3*	2.9
C/C(=N\NC(=O)c1c(Br)cnn1C)c1ccc(NC(=O)c2ccc(F)cc2)cc1	0.2	-0.2	-2.2	-12.4	3.4	49.8*	68.5*	0.7
Cc1ccc(NC(=O)NCc2ccc3c(c2)OCO3)cc1C	-2.4	0.1	-1.3	6.5	3.4	29.5*	-2.0	5.8
COc1cc(CNCc2ccccn2)ccc1OCc1ccc(Cl)cc1Cl	0.1	/	28.0	14.4	-87.3	-7.1	/	/
CC(=O)c1c(C)oc2c1cc(NS(=O)(=O)c1ccc(C(=O)O)cc1)c1ccccc12	-19.1	/	-16.2	2.2	-11.2	-10.3	/	/

Source: PubChem BioAssay (several laboratories)
